These results are taken from article PMC6945491 (Biomaterials, 2019).

As a reminder, the pEC50 is −log10 of the EC50, conventionally taken in molar units.

The subject of one data set is HIV-1NL4–3-eGFP. Description: EC50 by HIV-1 RT activity in infected CEM-CD4+ T cells. The format is cell-based. The conditions noted are these: Human immunodeficiency virus 1, T-cell, 240 h, read-out: EC50 (RT activity).
For the next data set, the system named is MDM. Description: Drug uptake and 3TC-TP formation in MDM. Type of data set: cell-based, human. The conditions noted are these: 100 μM, over 24 h. The essentials: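 Human monocytes differentiated 7–10 days in DMEM with 10% heat-inactivated pooled human serum and 1,000 U/ml M-CSF at 37°C, 5% CO2. MDM exposed to 100 μM nanoformulated prodrug or parent drug. At sampling, cells washed twice in PBS, scraped, counted and pelleted. Pellets extracted in methanol with sonication, then drug measured by LC-MS/MS. 3TC-TP quantified by an established protocol. Triplicate.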

Data set [1] has as its system HIV-1ADA. Description: Long-term antiretroviral efficacy in MDM. As to conditions: 8 h 100 μM, HIV-1ADA challenge. Type of data set: cell-based. In short, it runs like this:
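MDM loaded 8 h with 100 μM test compound or parent drug, washed with PBS and kept drug-free with half-medium exchanges every other day. Challenged with HIV-1ADA (MOI 0.1) at days 1–30 after loading, then virus medium replaced. Ten days later medium RT activity was expressed as % of infected untreated cells. Cells fixed in 4% paraformaldehyde and HIV-1 p24 immunostained.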

The nature of data set [2]: Pharmacokinetics and biodistribution in rats. The conditions noted are these: single IM 75 mg/kg, after one day, limit of quantitation, data not shown.
Data set [3] relates to HIV-1ADA. Description: EC50 by HIV-1 RT activity in infected MDM. The conditions noted are these: Human immunodeficiency virus 1, 240 h, read-out: EC50 (RT activity). Type of data set: cell-based. The essentials:
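Human MDM (80,000 cells/well) pretreated 60 min with test compound or parent drug. Infected with HIV-1ADA at MOI 0.1 for 4 h, then cultured 10 days at the same drug concentration with half-medium changes every other day. Supernatant RT activity measured on day 10. EC50 fitted by sigmoidal 4-point logarithmic regression; triplicate.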

pEC50: −log10 of the molar value. A value given as a limit tells only on which side of the number the result lay.

Turning to `Nc1ccn([C@H]2CS[C@@H](CO)O2)c(=O)n1` [3TC, 2’,3’-Dideoxy-3’-Thiacytidine], the negative-log EC50 (pEC50) was 7.45 in the data set on HIV-1NL4–3-eGFP and 7.71 in the data set on HIV-1ADA [3]. Besides, the intracellular drug concentration with MDM is recorded as < 0.5 μg/10^6 cells. Moreover, the “time of viral breakthrough after treatment” value in the data set with HIV-1ADA [1] was “within one day”. In addition, the “drug levels in plasma and tissues” value in data set [2] was ≤ 0.05 ng/mL.
